Laboratory results taken from PMC4102602 (European journal of oral sciences, 2013).
Read-outs that look alike come from different tables or passages of the source.

Columns and labels:
[1] = test system: MG63 human osteoblast-like cells; format: cell-based; settings: over the range of surface concentrations shown for P3 in Fig. 3; mean ± S.E; N = at least 6
In short: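 MG63 cells grown in MEM plus NEAA with heat-inactivated 10% FBS. 96-well non-tissue-culture polystyrene plates were coated with peptide, washed, aftercoated with BSA and washed; uncoated plates served as control. Cells were seeded at 30,000/well in serum-free medium for 2 h at 37°C, washed three times with PBS, and counted by hexosaminidase activity as percent of control. Adsorbed peptide was quantified by micro BCA at 562 nm.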

[2] = test system: MC3T3 cells (RGD-binding integrin receptors); format: cell-based, mouse; settings: for residual MC3T3 cell attachment activity after preincubating cells with RGD: 30 min preincubation, 25 μM peptide coating concentration, Fig. 4A; for cell attachment activity remaining after preincubating cells with RGD: mean ± S.E, N = 5-6
In short: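 MC3T3 cells were preincubated in tubes for 30 min with RGD tripeptide (up to 500 μM) in serum-free medium with 0.1% BSA. FBS was then added to 10% v/v, and cells were pelleted (600 × g, 5 min) and washed twice. Cells were plated at 30,000/well on BSA-aftercoated polystyrene wells coated with 25 μM peptide for 2 h at 37°C. Attachment was read by hexosaminidase activity, as % of no-RGD control.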

[3] = test system: MC3T3-E1 osteoblast-like cells; format: cell-based, mouse; settings: for maximal increase of MC3T3 cell attachment: solution phase concentrations as high as 50 – 200 μM, control = uncoated wells; for level of MC3T3 cell attachment / enhancement in the level of MC3T3 osteoprogenitor cell attachment / EC50: Fig. 2; for enhancement in the level of MC3T3 osteoprogenitor cell attachment: coating concentration as low as 1 μM; for EC50: read-out: half-maximal effect on MC3T3 cell attachment, peptide solution phase (coating) concentration, 30,000 cells/well, serum-free, 2 h, 37°C
In short: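 Non-tissue-culture 96-well polystyrene was coated overnight with peptide solutions, washed, aftercoated with BSA and washed again; uncoated wells served as control. MC3T3-E1 cells were grown in MEM-α with 5% FBS and 5% NCS, then plated at 30,000 cells/well in serum-free medium for 2 h at 37°C. After three PBS washes, attachment was quantified by hexosaminidase activity as % of control. Mean ± SEM, ≥3 independent cultures.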

[4] = test system: MC3T3-E1 osteoblast-like cells; settings: osteogenic cell attachment; cited from earlier work

hBSP peptide 278-290 [DB2]
maximal percentage increase in the attachment of MG63 cells [1]: 422 ± 41%
residual MC3T3 cell attachment activity after preincubating cells with RGD ([2]; 500 μM RGD): 10-20 % of control

hBSP peptide 279-293 [DB3]
maximal percentage increase in the attachment of MG63 cells [1]: 228 ± 14%

hBSP peptide 279-292 [DB5]
maximal increase of MC3T3 cell attachment [3]: 150-300 % of control

hBSP peptide 281-293 [DB1]
maximal percentage increase in the attachment of MG63 cells [1]: 371 ± 21%
residual MC3T3 cell attachment activity after preincubating cells with RGD ([2]; 500 μM RGD): 10-20 % of control
maximal increase of MC3T3 cell attachment [3]: 150-300 % of control

hBSP peptide 278-292 [DB4]
maximal percentage increase in the attachment of MG63 cells [1]: 731 ± 100%
cell attachment activity remaining after preincubating cells with RGD ([2]; 1 μM RGD, MC3T3 cells): 28 ± 10%
cell attachment activity remaining after preincubating cells with RGD ([2]; 500 μM RGD, MC3T3 cells): 14 ± 9%
level of MC3T3 cell attachment ([3]; 1 μM coating solution): 380 % of control
level of MC3T3 cell attachment ([3]; 10 μM coating solution, % of control): 540%
level of MC3T3 cell attachment ([3]; 50 μM coating solution, % of control): 590%
level of MC3T3 cell attachment ([3]; 100 μM coating solution, % of control): 670%
level of MC3T3 cell attachment ([3]; 200 μM coating solution, % of control): 710%
enhancement in the level of MC3T3 osteoprogenitor cell attachment [3]: several-fold
EC50 [3]: ~1 µM

arg-gly-asp [RGD, reference compound]
block of the attachment of cells to the hBSP peptides ([2]; soluble RGD, MC3T3 cells): 80-90%

BSP peptide 278-302 [P4]
attachment potency greater than that of peptide P2 (281-290) [4]: 1-2 orders of magnitude

hBSP peptide 278-293 [P3]
residual MC3T3 cell attachment activity after preincubating cells with RGD ([2]; 500 μM RGD): 10-20 % of control
attachment potency greater than that of peptide P2 (281-290) [4]: 1-2 orders of magnitude
enhancement in the level of MC3T3 osteoprogenitor cell attachment [3]: several-fold
EC50 [3]: ~1 µM
